Several values for one entry are separate records, joined by “and”; a condition that tells them apart may be missing. Identical values can stand only once.
What was measured:
SHP2 = biological target: T1, SHP2 (Homo sapiens, UniProt Q06124); assay: PTP-catalyzed pNPP hydrolysis, SHP2; assay type: biochemical
T1 sequence (Q06124 262-528): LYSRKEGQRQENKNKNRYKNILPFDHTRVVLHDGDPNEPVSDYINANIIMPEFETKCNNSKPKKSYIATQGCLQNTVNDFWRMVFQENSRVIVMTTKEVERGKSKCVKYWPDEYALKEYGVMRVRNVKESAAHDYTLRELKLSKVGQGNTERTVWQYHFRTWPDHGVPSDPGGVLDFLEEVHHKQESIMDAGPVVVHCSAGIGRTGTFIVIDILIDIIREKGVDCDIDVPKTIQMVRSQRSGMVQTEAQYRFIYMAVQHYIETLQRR
How it was run: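 The SHP2 catalytic domain (residues 262–528) hydrolysed pNPP at 25 °C, pH 7.0 (50 mM 3,3-dimethylglutarate, 1 mM EDTA, ionic strength 0.15 M). Single-point screening used 10 µM final test compound. IC50 was measured at pNPP = Km by A405 after NaOH quench, fitted to AI/A0 = IC50/(IC50+[I]). For Ki and mode, initial rates at inhibitor 0–3 Ki and pNPP 0.2–5× apparent Km were fitted to kinetic equations.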

SHP1 = SHP1 (Homo sapiens, UniProt P29350); assay: PTP-catalyzed pNPP hydrolysis, SHP1; assay type: biochemical
Sequence of SHP1 (P29350 whole entry): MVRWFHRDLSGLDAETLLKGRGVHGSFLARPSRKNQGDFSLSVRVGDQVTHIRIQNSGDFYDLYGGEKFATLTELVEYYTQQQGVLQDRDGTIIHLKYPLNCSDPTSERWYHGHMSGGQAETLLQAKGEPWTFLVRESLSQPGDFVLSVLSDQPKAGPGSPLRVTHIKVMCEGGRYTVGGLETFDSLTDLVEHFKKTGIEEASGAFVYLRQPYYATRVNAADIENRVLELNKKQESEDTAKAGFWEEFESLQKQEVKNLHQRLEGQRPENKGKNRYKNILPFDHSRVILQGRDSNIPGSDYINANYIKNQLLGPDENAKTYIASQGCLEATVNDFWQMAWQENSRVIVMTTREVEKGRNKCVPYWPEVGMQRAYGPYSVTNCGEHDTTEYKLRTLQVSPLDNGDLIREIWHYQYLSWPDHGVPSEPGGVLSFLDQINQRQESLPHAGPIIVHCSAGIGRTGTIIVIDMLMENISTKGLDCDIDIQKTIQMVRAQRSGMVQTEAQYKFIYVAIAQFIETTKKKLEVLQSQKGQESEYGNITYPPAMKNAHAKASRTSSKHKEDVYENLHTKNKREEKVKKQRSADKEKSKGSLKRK
How it was run: (§1)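 pNPP hydrolysis was run at 25 °C in 50 mM 3,3-dimethylglutarate, pH 7.0, 1 mM EDTA, ionic strength 0.15 M (NaCl). pNPP was fixed at each enzyme's experimentally determined Km, and reactions were started with enzyme. They were quenched with NaOH and corrected with no-enzyme controls. p-Nitrophenol was read at 405 nm. IC50 was fitted from AI/A0 = IC50/(IC50+[I]).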

PTP1B = biological target: T2, PTP1B (Homo sapiens, UniProt P18031); assay: PTP-catalyzed pNPP hydrolysis, PTP1B; assay type: biochemical
T2 sequence (P18031 1-435): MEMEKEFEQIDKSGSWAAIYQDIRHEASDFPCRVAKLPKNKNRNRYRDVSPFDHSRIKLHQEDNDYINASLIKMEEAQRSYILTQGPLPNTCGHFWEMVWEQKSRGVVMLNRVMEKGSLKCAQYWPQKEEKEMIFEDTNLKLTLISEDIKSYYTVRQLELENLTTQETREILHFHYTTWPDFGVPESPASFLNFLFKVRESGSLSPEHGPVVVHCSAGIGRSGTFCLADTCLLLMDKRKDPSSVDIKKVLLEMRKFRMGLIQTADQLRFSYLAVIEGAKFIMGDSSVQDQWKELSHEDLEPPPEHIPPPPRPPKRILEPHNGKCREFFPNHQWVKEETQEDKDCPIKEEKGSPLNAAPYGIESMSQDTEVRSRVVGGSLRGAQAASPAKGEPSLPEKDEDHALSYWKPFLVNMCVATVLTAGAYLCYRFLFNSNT
How it was run: as §1

HePTP = biological target: T3, HePTP (Homo sapiens, UniProt P35236); assay: PTP-catalyzed pNPP hydrolysis, HePTP; assay type: biochemical
T3 sequence (P35236 1-360): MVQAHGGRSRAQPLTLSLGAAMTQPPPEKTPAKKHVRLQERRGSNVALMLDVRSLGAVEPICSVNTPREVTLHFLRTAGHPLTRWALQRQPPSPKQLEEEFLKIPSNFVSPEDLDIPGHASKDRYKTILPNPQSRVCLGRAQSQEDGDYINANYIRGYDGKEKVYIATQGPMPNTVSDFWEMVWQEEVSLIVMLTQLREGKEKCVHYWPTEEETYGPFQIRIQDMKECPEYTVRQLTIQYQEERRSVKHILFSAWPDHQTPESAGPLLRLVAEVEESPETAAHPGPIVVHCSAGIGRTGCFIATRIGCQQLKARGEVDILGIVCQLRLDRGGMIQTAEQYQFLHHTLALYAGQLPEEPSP
How it was run: as §1

PTPα = PTPα (Homo sapiens, UniProt P18433); assay: PTP-catalyzed pNPP hydrolysis, PTPα; assay type: biochemical
Sequence of PTPα (P18433 20-802): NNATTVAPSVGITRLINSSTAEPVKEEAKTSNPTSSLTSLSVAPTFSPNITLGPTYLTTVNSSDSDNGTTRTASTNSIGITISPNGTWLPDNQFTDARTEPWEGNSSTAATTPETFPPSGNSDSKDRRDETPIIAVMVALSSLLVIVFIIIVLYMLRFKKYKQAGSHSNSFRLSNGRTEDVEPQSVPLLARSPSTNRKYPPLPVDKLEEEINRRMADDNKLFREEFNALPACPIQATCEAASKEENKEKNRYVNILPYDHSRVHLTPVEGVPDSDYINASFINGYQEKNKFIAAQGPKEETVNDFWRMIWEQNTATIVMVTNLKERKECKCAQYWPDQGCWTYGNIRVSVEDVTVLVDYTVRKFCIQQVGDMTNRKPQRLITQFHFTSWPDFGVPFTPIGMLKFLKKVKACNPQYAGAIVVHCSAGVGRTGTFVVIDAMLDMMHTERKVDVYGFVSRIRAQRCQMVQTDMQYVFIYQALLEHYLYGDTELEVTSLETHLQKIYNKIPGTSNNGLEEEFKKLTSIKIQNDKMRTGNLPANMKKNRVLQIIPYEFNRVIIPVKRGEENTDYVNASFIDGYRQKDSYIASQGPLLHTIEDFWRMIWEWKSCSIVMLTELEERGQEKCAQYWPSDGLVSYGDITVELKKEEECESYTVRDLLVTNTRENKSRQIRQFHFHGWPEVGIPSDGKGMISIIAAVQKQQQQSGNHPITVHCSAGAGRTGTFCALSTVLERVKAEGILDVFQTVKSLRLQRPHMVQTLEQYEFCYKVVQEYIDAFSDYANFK
How it was run: as §1

VHR = VHR (Homo sapiens, UniProt P51452); assay: PTP-catalyzed pNPP hydrolysis, VHR; assay type: biochemical
Sequence of VHR (P51452 whole entry, species assumed): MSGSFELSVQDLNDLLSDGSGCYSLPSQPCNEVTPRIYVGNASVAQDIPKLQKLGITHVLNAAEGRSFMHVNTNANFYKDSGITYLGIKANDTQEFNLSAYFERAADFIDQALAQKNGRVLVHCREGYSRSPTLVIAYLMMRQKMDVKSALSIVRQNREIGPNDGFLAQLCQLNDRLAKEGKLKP
How it was run: as §1

Cdc14A = biological target: T4, Cdc14A (Homo sapiens, UniProt Q9UNH5); assay: PTP-catalyzed pNPP hydrolysis, Cdc14A; assay type: biochemical
T4 sequence (Q9UNH5 1-594): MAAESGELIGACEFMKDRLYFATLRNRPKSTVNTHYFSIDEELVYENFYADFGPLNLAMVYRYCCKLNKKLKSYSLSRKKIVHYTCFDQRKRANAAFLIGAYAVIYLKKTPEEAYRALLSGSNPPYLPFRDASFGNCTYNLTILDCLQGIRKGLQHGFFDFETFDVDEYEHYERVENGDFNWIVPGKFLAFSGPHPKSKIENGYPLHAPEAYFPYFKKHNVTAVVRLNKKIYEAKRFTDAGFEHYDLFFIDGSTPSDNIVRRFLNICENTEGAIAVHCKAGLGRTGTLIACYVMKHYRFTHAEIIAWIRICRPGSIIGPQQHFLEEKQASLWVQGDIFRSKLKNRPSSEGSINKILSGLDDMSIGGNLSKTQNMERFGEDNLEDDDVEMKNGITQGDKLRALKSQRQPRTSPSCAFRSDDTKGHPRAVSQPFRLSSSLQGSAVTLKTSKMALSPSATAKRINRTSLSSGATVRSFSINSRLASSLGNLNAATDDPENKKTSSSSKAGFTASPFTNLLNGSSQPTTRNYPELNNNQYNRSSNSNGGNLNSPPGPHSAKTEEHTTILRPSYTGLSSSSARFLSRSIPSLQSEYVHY
How it was run: as §1

Jurkat T cells = assay: TCR-mediated ERK1/2 activation in Jurkat T cells; assay type: cell-based; conditions: 2 h pretreatment (2 µM), 10 µg/mL anti-CD3
human primary T-cell = conditions: ref Shim et al., 2002; cited from earlier work
PP1 = conditions: biochemical assays; cited from earlier work
PP2A = conditions: biochemical assays; cited from earlier work

In the case of `C=C/C(=C/C(=O)C[C@H](C)C[C@@H](C)CC[C@H](O)[C@H](C)C(=O)C[C@@H](O)[C@H](C)[C@@H](C)OC(=O)C[C@@H](O)C1=C(C)C(=O)OC1=O)CC` [TTN, tautomycetin], the IC50 (SHP2) is reported as 2.9 ± 0.2 µM, the Ki (SHP2) is reported as 1.6 ± 0.1 µM and the “reduction of SHP2 activity” value (SHP2; 10 µM compound, pNPP, pH 7, 25 °C) is reported as 80–90%. For the same compound, the “preference for SHP2 over all PTPs examined” value (SHP2; from IC50 values) was no less than 5 fold, the “mode of SHP2 inhibition” value (SHP2; pNPP hydrolysis, 25 °C, pH 7.0) was “competitive inhibitors” and the IC50 (SHP1) was 14.6 ± 1.1 µM. For the same compound, the IC50 (PTP1B) was 41.2 ± 4.4 µM, the IC50 (HePTP) was greater than 50 µM and the IC50 (PTPα) was greater than 50 µM. For the same compound, the IC50 (VHR) was greater than 50 µM, the IC50 (Cdc14A) was greater than 50 µM and the “effect on TCR-mediated ERK1/2 activation” value (Jurkat T cells) was “strongly reduced”. For the same compound, the “concentration inhibiting human primary T-cell tyrosine phosphorylation” value (human primary T-cell) was 1 µg/mL and 1.65 µM, the “inhibition of PP1” value (PP1) was “low nM range” and the “inhibition of PP2A” value (PP2A) was “low nM range”.
